# Source: ChEMBL document CHEMBL4393701, “Appendix A. dithioloquinolinethiones as new potential multitargeted antibacterial and antifungal agents: Synthesis, biological evaluation and molecular docking studies” (2019)
# System: Bacillus cereus
# Assay: Antibacterial activity against Bacillus cereus clinical isolate after 24 hrs by iodonitrotetrazolium chloride dye based microdilution assay
# Type: functional
# Conditions: not given
# In short: (§1)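 Fresh overnight cultures adjusted spectrophotometrically to 1×10^5 CFU/mL, giving 1.0×10^4 CFU per well in tryptic soy broth. Compounds were dissolved in 5% DMSO and tested at 0.001-1.0 mg/ml by serial dilution; 5% DMSO was the negative control. After 24 h at 37 °C, 0.2 mg/mL INT solution was added for 30 min at 37 °C and OD read at 655 nm. MIC is the lowest concentration giving significant growth inhibition versus the positive control. Duplicates, repeated three times.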
row,MIC,Compound
1,29.8 µM,COc1ccc2c(c1)-c1c(ssc1=S)C(C)(C)N2C(=O)CSc1nc2ccccc2s1

# System: Bacillus cereus
# Assay: Bactericidal activity against Bacillus cereus clinical isolate incubated for 24 hrs followed by re-plating on tryptic soy broth
# Type: functional
# Conditions: not given
# In short: (§2)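 Bacteria were grown in tryptic soy broth, 1.0×10^4 CFU per well, with compounds in 5% DMSO at 0.001-1.0 mg/ml for 24 h at 37 °C. Then 10 µL was subcultured into fresh TSB. MBC is the lowest concentration showing no growth after subculture, taken as 99.5% kill of the original inoculum. Duplicates, repeated three times.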
row,Compound,MBC
1,COc1ccc2c(c1)-c1c(ssc1=S)C(C)(C)N2C(=O)CSc1nc2ccccc2s1,59.7 µM

# System: Micrococcus flavus
# Assay: Antibacterial activity against Micrococcus flavus ATCC 10240 after 24 hrs by iodonitrotetrazolium chloride dye based microdilution method
# Type: functional
# Conditions: ATCC 10240, 24 h
# In short: as §1
row,MIC,Compound
1,29.8 µM,COc1ccc2c(c1)-c1c(ssc1=S)C(C)(C)N2C(=O)CSc1nc2ccccc2s1

# System: Micrococcus flavus
# Assay: Bactericidal activity against Micrococcus flavus ATCC 10240 incubated for 24 hrs followed by re-plating on tryptic soy broth
# Type: functional
# Conditions: ATCC 10240, 24 h
# In short: as §2
row,Compound,MBC
1,COc1ccc2c(c1)-c1c(ssc1=S)C(C)(C)N2C(=O)CSc1nc2ccccc2s1,59.7 µM

# System: Staphylococcus aureus
# Assay: Antibacterial activity against Staphylococcus aureus ATCC 6538 after 24 hrs by iodonitrotetrazolium chloride dye based microdilution method
# Type: functional
# Conditions: ATCC 6538, 24 h
# In short: as §1
row,MIC,Compound
1,29.8 µM,COc1ccc2c(c1)-c1c(ssc1=S)C(C)(C)N2C(=O)CSc1nc2ccccc2s1

# System: Staphylococcus aureus
# Assay: Bactericidal activity against Staphylococcus aureus ATCC 6538 incubated for 24 hrs followed by re-plating on tryptic soy broth
# Type: functional
# Conditions: ATCC 6538, 24 h
# In short: as §2
row,Compound,MBC
1,COc1ccc2c(c1)-c1c(ssc1=S)C(C)(C)N2C(=O)CSc1nc2ccccc2s1,59.7 µM

# System: Listeria monocytogenes
# Assay: Antibacterial activity against Listeria monocytogenes NCTC 7973 after 24 hrs by iodonitrotetrazolium chloride dye based microdilution method
# Type: functional
# Conditions: NCTC 7973, 24 h
# In short: as §1
row,MIC,Compound
1,29.8 µM,COc1ccc2c(c1)-c1c(ssc1=S)C(C)(C)N2C(=O)CSc1nc2ccccc2s1

# System: Listeria monocytogenes
# Assay: Bactericidal activity against Listeria monocytogenes NCTC 7973 incubated for 24 hrs followed by re-plating on tryptic soy broth
# Type: functional
# Conditions: NCTC 7973, 24 h
# In short: as §2
row,Compound,MBC
1,COc1ccc2c(c1)-c1c(ssc1=S)C(C)(C)N2C(=O)CSc1nc2ccccc2s1,59.7 µM

# System: Enterobacter cloacae
# Assay: Antibacterial activity against Enterobacter cloacae clinical isolate after 24 hrs by iodonitrotetrazolium chloride dye based microdilution method
# Type: functional
# Conditions: not given
# In short: as §1
row,MIC,Compound
1,29.8 µM,COc1ccc2c(c1)-c1c(ssc1=S)C(C)(C)N2C(=O)CSc1nc2ccccc2s1

# System: Enterobacter cloacae
# Assay: Bactericidal activity against Enterobacter cloacae incubated for 24 hrs followed by re-plating on tryptic soy broth
# Type: functional
# Conditions: not given
# In short: as §2
row,Compound,MBC
1,COc1ccc2c(c1)-c1c(ssc1=S)C(C)(C)N2C(=O)CSc1nc2ccccc2s1,59.7 µM

# System: Pseudomonas aeruginosa
# Assay: Antibacterial activity against Pseudomonas aeruginosa ATCC 27853 after 24 hrs by iodonitrotetrazolium chloride dye based microdilution method
# Type: functional
# Conditions: ATCC 27853, 24 h
# In short: as §1
row,MIC,Compound
1,29.8 µM,COc1ccc2c(c1)-c1c(ssc1=S)C(C)(C)N2C(=O)CSc1nc2ccccc2s1

# System: Pseudomonas aeruginosa
# Assay: Bactericidal activity against Pseudomonas aeruginosa ATCC 27853 incubated for 24 hrs followed by re-plating on tryptic soy broth
# Type: functional
# Conditions: ATCC 27853, 24 h
# In short: as §2
row,Compound,MBC
1,COc1ccc2c(c1)-c1c(ssc1=S)C(C)(C)N2C(=O)CSc1nc2ccccc2s1,59.7 µM

# System: Salmonella typhimurium
# Assay: Antibacterial activity against Salmonella typhimurium ATCC 13311 after 24 hrs by iodonitrotetrazolium chloride dye based microdilution method
# Type: functional, Salmonella enterica subsp. enterica serovar Typhimurium
# Conditions: Salmonella enterica, ATCC 13311, 24 h
# In short: as §1
row,MIC,Compound
1,29.8 µM,COc1ccc2c(c1)-c1c(ssc1=S)C(C)(C)N2C(=O)CSc1nc2ccccc2s1

# System: Salmonella typhimurium
# Assay: Bactericidal activity against Salmonella typhimurium ATCC 13311 incubated for 24 hrs followed by re-plating on tryptic soy broth
# Type: functional, Salmonella enterica subsp. enterica serovar Typhimurium
# Conditions: Salmonella enterica, ATCC 13311, 24 h
# In short: as §2
row,Compound,MBC
1,COc1ccc2c(c1)-c1c(ssc1=S)C(C)(C)N2C(=O)CSc1nc2ccccc2s1,59.7 µM

# System: Escherichia coli
# Assay: Antibacterial activity against Escherichia coli ATCC 35210 after 24 hrs by iodonitrotetrazolium chloride dye based microdilution method
# Type: functional
# Conditions: ATCC 35210, 24 h
# In short: as §1
row,MIC,Compound
1,29.8 µM,COc1ccc2c(c1)-c1c(ssc1=S)C(C)(C)N2C(=O)CSc1nc2ccccc2s1

# System: Escherichia coli
# Assay: Bactericidal activity against Escherichia coli ATCC 35210 incubated for 24 hrs followed by re-plating on tryptic soy broth
# Type: functional
# Conditions: ATCC 35210, 24 h
# In short: as §2
row,Compound,MBC
1,COc1ccc2c(c1)-c1c(ssc1=S)C(C)(C)N2C(=O)CSc1nc2ccccc2s1,59.7 µM

# System: Aspergillus fumigatus
# Assay: Antifungal activity against Aspergillus fumigatus ATCC 1022 after 72 hrs by microdilution technique
# Type: functional
# Conditions: ATCC 1022, 72 h
# In short: (§3)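 Spores were washed off malt agar with 0.85% saline containing 0.1% Tween 80 and adjusted to about 1.0×10^5 per well. Compounds in 5% DMSO were serially diluted (0.001-1.0 mg/ml) in malt broth with inoculum. Plates were shaken at 160 rpm for 72 h at 28 °C. MIC is the lowest concentration without visible growth under a binocular microscope. Three independent experiments in duplicate.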
row,MIC,Compound
1,1.59 ×10⁻² mM,COc1ccc2c(c1)-c1c(ssc1=S)C(C)(C)N2C(=O)CSc1nc2ccccc2s1

# System: Aspergillus fumigatus
# Assay: Fungicidal activity against Aspergillus fumigatus ATCC 1022 incubated for 72 hrs followed by sub-culturing on broth malt medium and measured after 72 hrs
# Type: functional
# Conditions: ATCC 1022, 72 h
# In short: (§4)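 After 72 h exposure in malt broth, 2 µL from test wells was subcultured into wells holding 100 µL broth and incubated a further 72 h at 28 °C. MFC is the lowest concentration with no visible growth, taken as 99.5% kill of the original inoculum. Three independent experiments in duplicate.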
row,Compound,MFC
1,COc1ccc2c(c1)-c1c(ssc1=S)C(C)(C)N2C(=O)CSc1nc2ccccc2s1,2.98 ×10⁻² mM

# System: Aspergillus versicolor
# Assay: Antifungal activity against Aspergillus versicolor ATCC 11730 after 72 hrs by microdilution method
# Type: functional
# Conditions: ATCC 11730, 72 h
# In short: as §3
row,MIC,Compound
1,1.59 ×10⁻² mM,COc1ccc2c(c1)-c1c(ssc1=S)C(C)(C)N2C(=O)CSc1nc2ccccc2s1

# System: Aspergillus versicolor
# Assay: Fungicidal activity against Aspergillus versicolor ATCC 11730 incubated for 72 hrs followed by sub-culturing on broth malt medium and measured after 72 hrs
# Type: functional
# Conditions: ATCC 11730, 72 h
# In short: as §4
row,Compound,MFC
1,COc1ccc2c(c1)-c1c(ssc1=S)C(C)(C)N2C(=O)CSc1nc2ccccc2s1,2.98 ×10⁻² mM

# System: Aspergillus ochraceus
# Assay: Antifungal activity against Aspergillus ochraceus ATCC 12066 after 72 hrs by microdilution technique
# Type: functional
# Conditions: ATCC 12066, 72 h
# In short: as §3
row,MIC,Compound
1,1.59 ×10⁻² mM,COc1ccc2c(c1)-c1c(ssc1=S)C(C)(C)N2C(=O)CSc1nc2ccccc2s1

# System: Aspergillus ochraceus
# Assay: Fungicidal activity against Aspergillus ochraceus ATCC 12066 incubated for 72 hrs followed by sub-culturing on broth malt medium and measured after 72 hrs
# Type: functional
# Conditions: ATCC 12066, 72 h
# In short: as §4
row,Compound,MFC
1,COc1ccc2c(c1)-c1c(ssc1=S)C(C)(C)N2C(=O)CSc1nc2ccccc2s1,2.98 ×10⁻² mM

# System: Aspergillus niger
# Assay: Antifungal activity against Aspergillus niger ATCC 6275 after 72 hrs by microdilution technique
# Type: functional
# Conditions: ATCC 6275, 72 h
# In short: as §3
row,MIC,Compound
1,1.59 ×10⁻² mM,COc1ccc2c(c1)-c1c(ssc1=S)C(C)(C)N2C(=O)CSc1nc2ccccc2s1

# System: Aspergillus niger
# Assay: Fungicidal activity against Aspergillus niger ATCC 6275 incubated for 72 hrs followed by sub-culturing on broth malt medium and measured after 72 hrs
# Type: functional
# Conditions: ATCC 6275, 72 h
# In short: as §4
row,Compound,MFC
1,COc1ccc2c(c1)-c1c(ssc1=S)C(C)(C)N2C(=O)CSc1nc2ccccc2s1,2.98 ×10⁻² mM

# System: Trichoderma viride
# Assay: Antifungal activity against Trichoderma viride IAM 5061 after 72 hrs by microdilution technique
# Type: functional
# Conditions: IAM 5061, 72 h
# In short: as §3
row,MIC,Compound
1,0.8 ×10⁻² mM,COc1ccc2c(c1)-c1c(ssc1=S)C(C)(C)N2C(=O)CSc1nc2ccccc2s1

# System: Trichoderma viride
# Assay: Fungicidal activity against Trichoderma viride IAM 5061 incubated for 72 hrs followed by sub-culturing on broth malt medium and measured after 72 hrs
# Type: functional
# Conditions: IAM 5061, 72 h
# In short: as §4
row,Compound,MFC
1,COc1ccc2c(c1)-c1c(ssc1=S)C(C)(C)N2C(=O)CSc1nc2ccccc2s1,1.59 ×10⁻² mM

# System: Penicillium ochrochloron
# Assay: Antifungal activity against Penicillium ochrochloron ATCC 9112 after 72 hrs by microdilution technique
# Type: functional
# Conditions: ATCC 9112, 72 h
# In short: as §3
row,MIC,Compound
1,0.4 ×10⁻² mM,COc1ccc2c(c1)-c1c(ssc1=S)C(C)(C)N2C(=O)CSc1nc2ccccc2s1

# System: Penicillium ochrochloron
# Assay: Fungicidal activity against Penicillium ochrochloron ATCC 9112 incubated for 72 hrs followed by sub-culturing on broth malt medium and measured after 72 hrs
# Type: functional
# Conditions: ATCC 9112, 72 h
# In short: as §4
row,Compound,MFC
1,COc1ccc2c(c1)-c1c(ssc1=S)C(C)(C)N2C(=O)CSc1nc2ccccc2s1,0.8 ×10⁻² mM

# System: not listed separately
# Assay: Antifungal activity against Penicillium funiculosum ATCC 36839 after 72 hrs by microdilution technique
# Type: functional
# Conditions: Talaromyces pinophilus, ATCC 36839, 72 h
# In short: as §3
row,MIC,Compound
1,1.59 ×10⁻² mM,COc1ccc2c(c1)-c1c(ssc1=S)C(C)(C)N2C(=O)CSc1nc2ccccc2s1

# System: not listed separately
# Assay: Fungicidal activity against Penicillium funiculosum ATCC 36839 incubated for 72 hrs followed by sub-culturing on broth malt medium and measured after 72 hrs
# Type: functional
# Conditions: Talaromyces pinophilus, ATCC 36839, 72 h
# In short: as §4
row,Compound,MFC
1,COc1ccc2c(c1)-c1c(ssc1=S)C(C)(C)N2C(=O)CSc1nc2ccccc2s1,2.98 ×10⁻² mM

# System: Penicillium cyclopium
# Assay: Antifungal activity against Penicillium verrucosum var. cyclopium food isolate after 72 hrs by microdilution technique
# Type: functional
# Conditions: not given
# In short: as §3
row,MIC,Compound
1,1.59 ×10⁻² mM,COc1ccc2c(c1)-c1c(ssc1=S)C(C)(C)N2C(=O)CSc1nc2ccccc2s1

# System: Penicillium cyclopium
# Assay: Fungicidal activity against Penicillium verrucosum var. cyclopium food isolate incubated for 72 hrs followed by sub-culturing on broth malt medium and measured after 72 hrs
# Type: functional
# Conditions: not given
# In short: as §4
row,Compound,MFC
1,COc1ccc2c(c1)-c1c(ssc1=S)C(C)(C)N2C(=O)CSc1nc2ccccc2s1,2.98 ×10⁻² mM
